From ChEMBL document CHEMBL5724801, “EUbOPEN Chemogenomics Library - Multiplex” (2024)
“And” between values parts separate entries of the source, which are not always exact repeats. Identical values can stand only once.

Test system: U2OS
Assay: Multiplex assay against U2OS
Format: toxicity, cell-based
Details: human
How it was run: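 Four dyes were applied at seeding to live cells: Hoechst33342, BioTracker Green Microtubule Cytoskeleton Dye, MitoTracker Red and Annexin V Alexa Fluor 680. Imaging after compound addition used a CQ1 microscope at 37°C and 5% CO2. CellPathfinder machine-learning gating then sorted cells into Hoechst high-intensity objects or normal cells, normal cells into healthy, pyknosed or fragmented nuclei, and pyknosed cells into mitotic or apoptotic, with tubulin, mitochondrial-mass and membrane-permeability phenotypes given as per cents of healthy-nucleus cells.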

[1] = 12 h, 1 µM, compound concentration 1 uM
[2] = 12 h, 10 µM, compound concentration 10 uM
[3] = 24 h, 1 µM, compound concentration 1 uM
[4] = 24 h, 10 µM, compound concentration 10 uM
[5] = 48 h, 1 µM, compound concentration 1 uM
[6] = 48 h, 10 µM, compound concentration 10 uM

Question: For `Cl.NCCc1ccc(O)c(O)c1` [DOPAMINE HYDROCHLORIDE], which “Population Apoptotic (%)” value [1] is on record?
Answer: 100% and 83%

Question: What about the “Population Fragmented Nuclei (%)” value [1] of the same compound?
Answer: 23% and 15%

Question: And the “Population Healthy Nuclei (%)” value [1]?
Answer: 67% and 72%

Question: What about the “Population Hoechst High Intensity Objects (%)” value [1] of the same compound?
Answer: 3% and 1%

Question: What about the “Population Membrane Permeable-Phenotype (%)” value [1] of the same compound?
Answer: 5% and 8%

Question: What about the “Population Mitochondria Different-Phenotype (%)” value [1] of the same compound?
Answer: 1% and 2%

Question: And the “Population Mitotic Cells (%)” value [1]?
Answer: 0% and 16%

Question: What about the “Population Normal (%)” value [1] of the same compound?
Answer: 96% and 98%

Question: And the “Population Pyknosed Nuclei (%)” value [1]?
Answer: 9% and 11%

Question: And the “Population Tubulin-Different-Phenotype (%)” value [1]?
Answer: 2% and 5%

Question: What about the “Total Cell Count” value [1] of the same compound?
Answer: 237 and 104

Question: What about the “Population Apoptotic (%)” value [2] of the same compound?
Answer: 80% and 75%

Question: And the “Population Fragmented Nuclei (%)” value [2]?
Answer: 21% and 18%

Question: And the “Population Healthy Nuclei (%)” value [2]?
Answer: 65% and 76%

Question: And the “Population Hoechst High Intensity Objects (%)” value [2]?
Answer: 3% and 0%

Question: What about the “Population Membrane Permeable-Phenotype (%)” value [2] of the same compound?
Answer: 2% and 4%

Question: What about the “Population Mitochondria Different-Phenotype (%)” value [2] of the same compound?
Answer: 1%

Question: What about the “Population Mitotic Cells (%)” value [2] of the same compound?
Answer: 20% and 25%

Question: What about the “Population Normal (%)” value [2] of the same compound?
Answer: 96% and 100%

Question: What about the “Population Pyknosed Nuclei (%)” value [2] of the same compound?
Answer: 12% and 4%

Question: And the “Population Tubulin-Different-Phenotype (%)” value [2]?
Answer: 1%

Question: What about the “Total Cell Count” value [2] of the same compound?
Answer: 204 and 95

Question: And the “Population Apoptotic (%)” value [3]?
Answer: 90% and 80%

Question: And the “Population Fragmented Nuclei (%)” value [3]?
Answer: 18% and 14%

Question: And the “Population Healthy Nuclei (%)” value [3]?
Answer: 69% and 77%

Question: And the “Population Hoechst High Intensity Objects (%)” value [3]?
Answer: 4% and 1%

Question: And the “Population Membrane Permeable-Phenotype (%)” value [3]?
Answer: 7% and 4%

Question: What about the “Population Mitochondria Different-Phenotype (%)” value [3] of the same compound?
Answer: 2% and 1%

Question: What about the “Population Mitotic Cells (%)” value [3] of the same compound?
Answer: 10% and 20%

Question: And the “Population Normal (%)” value [3]?
Answer: 95% and 98%

Question: What about the “Population Pyknosed Nuclei (%)” value [3] of the same compound?
Answer: 11% and 7%

Question: And the “Population Tubulin-Different-Phenotype (%)” value [3]?
Answer: 5% and 2%

Question: And the “Total Cell Count” value [3]?
Answer: 263 and 132

Question: And the “Population Apoptotic (%)” value [4]?
Answer: 92% and 87%

Question: And the “Population Fragmented Nuclei (%)” value [4]?
Answer: 18% and 15%

Question: What about the “Population Healthy Nuclei (%)” value [4] of the same compound?
Answer: 70% and 77%

Question: What about the “Population Hoechst High Intensity Objects (%)” value [4] of the same compound?
Answer: 2% and 0%

Question: And the “Population Membrane Permeable-Phenotype (%)” value [4]?
Answer: 4% and 1%

Question: What about the “Population Mitochondria Different-Phenotype (%)” value [4] of the same compound?
Answer: 0%

Question: What about the “Population Mitotic Cells (%)” value [4] of the same compound?
Answer: 8% and 12%

Question: What about the “Population Normal (%)” value [4] of the same compound?
Answer: 97% and 99%

Question: And the “Population Pyknosed Nuclei (%)” value [4]?
Answer: 10% and 7%

Question: And the “Population Tubulin-Different-Phenotype (%)” value [4]?
Answer: 1%

Question: What about the “Total Cell Count” value [4] of the same compound?
Answer: 245 and 111

Question: What about the “Population Apoptotic (%)” value [5] of the same compound?
Answer: 90% and 89%

Question: What about the “Population Fragmented Nuclei (%)” value [5] of the same compound?
Answer: 17% and 14%

Question: And the “Population Healthy Nuclei (%)” value [5]?
Answer: 70% and 73%

Question: And the “Population Hoechst High Intensity Objects (%)” value [5]?
Answer: 2%

Question: And the “Population Membrane Permeable-Phenotype (%)” value [5]?
Answer: 5% and 7%

Question: What about the “Population Mitochondria Different-Phenotype (%)” value [5] of the same compound?
Answer: 3% and 4%

Question: And the “Population Mitotic Cells (%)” value [5]?
Answer: 9% and 10%

Question: What about the “Population Normal (%)” value [5] of the same compound?
Answer: 97%

Question: And the “Population Pyknosed Nuclei (%)” value [5]?
Answer: 11%

Question: What about the “Population Tubulin-Different-Phenotype (%)” value [5] of the same compound?
Answer: 4% and 3%

Question: What about the “Total Cell Count” value [5] of the same compound?
Answer: 363 and 172

Question: What about the “Population Apoptotic (%)” value [6] of the same compound?
Answer: 85% and 100%

Question: And the “Population Fragmented Nuclei (%)” value [6]?
Answer: 18% and 14%

Question: What about the “Population Healthy Nuclei (%)” value [6] of the same compound?
Answer: 66% and 76%

Question: What about the “Population Hoechst High Intensity Objects (%)” value [6] of the same compound?
Answer: 2% and 1%

Question: And the “Population Membrane Permeable-Phenotype (%)” value [6]?
Answer: 7% and 2%

Question: And the “Population Mitochondria Different-Phenotype (%)” value [6]?
Answer: 3% and 2%

Question: And the “Population Mitotic Cells (%)” value [6]?
Answer: 14% and 0%

Question: And the “Population Normal (%)” value [6]?
Answer: 97% and 98%

Question: What about the “Population Pyknosed Nuclei (%)” value [6] of the same compound?
Answer: 14% and 8%

Question: What about the “Population Tubulin-Different-Phenotype (%)” value [6] of the same compound?
Answer: 5% and 2%

Question: And the “Total Cell Count” value [6]?
Answer: 338 and 179

Question: `CNC[C@H](O)c1ccc(O)c(O)c1` [EPINEPHRINE] was tested. Which “Population Apoptotic (%)” value [1] did it give?
Answer: 88% and 80%

Question: What about the “Population Fragmented Nuclei (%)” value [1] of the same compound?
Answer: 35% and 17%

Question: And the “Population Healthy Nuclei (%)” value [1]?
Answer: 56% and 77%

Question: What about the “Population Hoechst High Intensity Objects (%)” value [1] of the same compound?
Answer: 2% and 0%

Question: What about the “Population Membrane Permeable-Phenotype (%)” value [1] of the same compound?
Answer: 5% and 7%

Question: And the “Population Mitochondria Different-Phenotype (%)” value [1]?
Answer: 1% and 2%

Question: And the “Population Mitotic Cells (%)” value [1]?
Answer: 11% and 20%

Question: What about the “Population Normal (%)” value [1] of the same compound?
Answer: 97% and 100%

Question: What about the “Population Pyknosed Nuclei (%)” value [1] of the same compound?
Answer: 7% and 5%

Question: And the “Population Tubulin-Different-Phenotype (%)” value [1]?
Answer: 2% and 4%

Question: And the “Total Cell Count” value [1]?
Answer: 229 and 92

Question: And the “Population Apoptotic (%)” value [2]?
Answer: 92% and 86%

Question: And the “Population Fragmented Nuclei (%)” value [2]?
Answer: 41% and 33%

Question: And the “Population Healthy Nuclei (%)” value [2]?
Answer: 45% and 50%

Question: And the “Population Hoechst High Intensity Objects (%)” value [2]?
Answer: 6% and 9%

Question: What about the “Population Membrane Permeable-Phenotype (%)” value [2] of the same compound?
Answer: 7% and 6%

Question: What about the “Population Mitochondria Different-Phenotype (%)” value [2] of the same compound?
Answer: 1% and 2%

Question: And the “Population Mitotic Cells (%)” value [2]?
Answer: 8% and 13%

Question: What about the “Population Normal (%)” value [2] of the same compound?
Answer: 93% and 90%

Question: What about the “Population Pyknosed Nuclei (%)” value [2] of the same compound?
Answer: 13% and 15%

Question: What about the “Population Tubulin-Different-Phenotype (%)” value [2] of the same compound?
Answer: 4% and 6%

Question: And the “Total Cell Count” value [2]?
Answer: 199 and 105

Question: What about the “Population Apoptotic (%)” value [3] of the same compound?
Answer: 84% and 75%

Question: And the “Population Fragmented Nuclei (%)” value [3]?
Answer: 28% and 19%

Question: What about the “Population Healthy Nuclei (%)” value [3] of the same compound?
Answer: 64% and 68%

Question: What about the “Population Hoechst High Intensity Objects (%)” value [3] of the same compound?
Answer: 2%

Question: What about the “Population Membrane Permeable-Phenotype (%)” value [3] of the same compound?
Answer: 6% and 7%

Question: What about the “Population Mitochondria Different-Phenotype (%)” value [3] of the same compound?
Answer: 1% and 5%

Question: And the “Population Mitotic Cells (%)” value [3]?
Answer: 15% and 25%

Question: What about the “Population Normal (%)” value [3] of the same compound?
Answer: 97%

Question: And the “Population Pyknosed Nuclei (%)” value [3]?
Answer: 7% and 11%

Question: What about the “Population Tubulin-Different-Phenotype (%)” value [3] of the same compound?
Answer: 2% and 1%

Question: What about the “Total Cell Count” value [3] of the same compound?
Answer: 278 and 105

Question: And the “Population Apoptotic (%)” value [4]?
Answer: 94% and 100%

Question: What about the “Population Fragmented Nuclei (%)” value [4] of the same compound?
Answer: 39% and 31%

Question: What about the “Population Healthy Nuclei (%)” value [4] of the same compound?
Answer: 50% and 45%

Question: What about the “Population Hoechst High Intensity Objects (%)” value [4] of the same compound?
Answer: 9% and 11%

Question: And the “Population Membrane Permeable-Phenotype (%)” value [4]?
Answer: 11% and 2%

Question: And the “Population Mitochondria Different-Phenotype (%)” value [4]?
Answer: 5% and 0%

Question: And the “Population Mitotic Cells (%)” value [4]?
Answer: 5% and 0%

Question: And the “Population Normal (%)” value [4]?
Answer: 90% and 88%

Question: What about the “Population Pyknosed Nuclei (%)” value [4] of the same compound?
Answer: 10% and 22%

Question: What about the “Population Tubulin-Different-Phenotype (%)” value [4] of the same compound?
Answer: 6% and 2%

Question: And the “Total Cell Count” value [4]?
Answer: 195 and 96

Question: What about the “Population Apoptotic (%)” value [5] of the same compound?
Answer: 87% and 92%

Question: What about the “Population Fragmented Nuclei (%)” value [5] of the same compound?
Answer: 24% and 18%

Question: And the “Population Healthy Nuclei (%)” value [5]?
Answer: 66% and 72%

Question: And the “Population Hoechst High Intensity Objects (%)” value [5]?
Answer: 0%

Question: What about the “Population Membrane Permeable-Phenotype (%)” value [5] of the same compound?
Answer: 9% and 4%

Question: And the “Population Mitochondria Different-Phenotype (%)” value [5]?
Answer: 5% and 3%

Question: What about the “Population Mitotic Cells (%)” value [5] of the same compound?
Answer: 12% and 7%

Question: And the “Population Normal (%)” value [5]?
Answer: 99%

Question: What about the “Population Pyknosed Nuclei (%)” value [5] of the same compound?
Answer: 9%

Question: And the “Population Tubulin-Different-Phenotype (%)” value [5]?
Answer: 4% and 2%

Question: What about the “Total Cell Count” value [5] of the same compound?
Answer: 333 and 150

Question: What about the “Population Apoptotic (%)” value [6] of the same compound?
Answer: 92% and 94%

Question: What about the “Population Fragmented Nuclei (%)” value [6] of the same compound?
Answer: 41% and 36%

Question: And the “Population Healthy Nuclei (%)” value [6]?
Answer: 44% and 40%

Question: And the “Population Hoechst High Intensity Objects (%)” value [6]?
Answer: 10% and 17%

Question: What about the “Population Membrane Permeable-Phenotype (%)” value [6] of the same compound?
Answer: 15% and 24%

Question: What about the “Population Mitochondria Different-Phenotype (%)” value [6] of the same compound?
Answer: 8% and 13%

Question: What about the “Population Mitotic Cells (%)” value [6] of the same compound?
Answer: 7% and 5%

Question: What about the “Population Normal (%)” value [6] of the same compound?
Answer: 89% and 82%

Question: And the “Population Pyknosed Nuclei (%)” value [6]?
Answer: 14% and 23%

Question: And the “Population Tubulin-Different-Phenotype (%)” value [6]?
Answer: 10% and 13%

Question: What about the “Total Cell Count” value [6] of the same compound?
Answer: 215 and 87
